Results as given in ChEMBL document CHEMBL1123129, “Hypolipidemic activity of indan-1,3-dione derivatives in rodents” (J Med Chem, 1985).

Assays:
[1] = biological target: T1, 3-hydroxy-3-methylglutaryl-coenzyme A reductase (Mus musculus) (UniProt Q01237); experiment: In Vitro evaluation for the CF1 liver enzyme activity on HMG-CoA reductase at concentration 100 uM
T1 sequence (whole entry): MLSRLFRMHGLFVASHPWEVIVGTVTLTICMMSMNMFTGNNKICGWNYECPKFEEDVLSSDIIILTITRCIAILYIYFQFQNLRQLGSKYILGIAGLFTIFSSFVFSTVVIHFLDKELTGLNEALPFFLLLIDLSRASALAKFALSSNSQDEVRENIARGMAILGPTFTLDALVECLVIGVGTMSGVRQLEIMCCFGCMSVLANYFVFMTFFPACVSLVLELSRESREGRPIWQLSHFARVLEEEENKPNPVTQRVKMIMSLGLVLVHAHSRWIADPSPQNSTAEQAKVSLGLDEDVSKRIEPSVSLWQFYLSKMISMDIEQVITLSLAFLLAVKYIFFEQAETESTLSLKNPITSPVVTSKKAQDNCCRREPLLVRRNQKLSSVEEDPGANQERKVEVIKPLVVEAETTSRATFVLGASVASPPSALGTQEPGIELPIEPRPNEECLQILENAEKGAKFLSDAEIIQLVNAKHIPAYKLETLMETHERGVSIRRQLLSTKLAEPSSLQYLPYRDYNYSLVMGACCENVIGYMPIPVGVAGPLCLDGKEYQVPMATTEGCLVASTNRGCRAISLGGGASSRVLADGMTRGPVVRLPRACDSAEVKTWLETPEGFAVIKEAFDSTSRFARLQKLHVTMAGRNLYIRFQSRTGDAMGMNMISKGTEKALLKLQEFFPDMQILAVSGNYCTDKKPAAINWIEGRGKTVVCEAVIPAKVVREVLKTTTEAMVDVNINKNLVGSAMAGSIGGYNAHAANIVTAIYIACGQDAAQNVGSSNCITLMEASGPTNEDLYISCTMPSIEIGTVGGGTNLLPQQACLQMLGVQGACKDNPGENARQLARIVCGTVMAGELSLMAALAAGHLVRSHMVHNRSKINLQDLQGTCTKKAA
How it was run: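 Liver was taken from CF1 male mice and made into 10% homogenates, which were incubated with test compound at 50, 100 or 200 µM. Each enzyme was assayed by its literature method, and protein was measured by Lowry. N = 6. Activity is expressed as % of untreated control ± SD.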

[2] = test system: Mus musculus; experiment: Compound was evaluated for the hypolipidemic activity in CF1 male mice at a dose of 20 mg/kg orally for Serum triglyceride at 16th day; type: functional; conditions: route oral
How it was run: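 CF1 male mice received the agent orally in 1% CMC at 10–60 mg/kg per day. Tail-vein blood was taken on days 9 and 16. Serum cholesterol was measured by modified Liebermann–Burchard on duplicate 25-µL samples, and serum triglyceride on day 16 in duplicate 50-µL samples. Values are % of vehicle control, mean ± SD, N = 6; Student's t test.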

- Control [1]: 109%
SMILES: COc1ccc(C2C(=O)c3ccccc3C2=O)cc1 [ANISINDIONE]
- Control [2]: 48%
